High-throughput results (PubChem BioAssay)
Rows were chosen to be rich in hits. Some 1.9% of all compounds tested hit in one or more screens of this group.
ROMK primary: ROMK potassium channel modulators, primary screen, cell-based, thallium flux, MLSMR library; ATP-sensitive inward rectifier potassium channel 1 (Homo sapiens), P48048; Tet-inducible ROMK, thallium flux fluorescence; actives lie on both sides; B-score at 10 µM; 130,000 compounds, 2% hits; AID 1918, 2009;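 active means signal ratio slope over the read window, or its plate-corrected B-score, at least 3 SD from the plate mean, either direction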;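 further: B-score of the F/F0 ratio slope over 7 to 12 s after thallium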
Target sequence (P48048 whole entry, looked up): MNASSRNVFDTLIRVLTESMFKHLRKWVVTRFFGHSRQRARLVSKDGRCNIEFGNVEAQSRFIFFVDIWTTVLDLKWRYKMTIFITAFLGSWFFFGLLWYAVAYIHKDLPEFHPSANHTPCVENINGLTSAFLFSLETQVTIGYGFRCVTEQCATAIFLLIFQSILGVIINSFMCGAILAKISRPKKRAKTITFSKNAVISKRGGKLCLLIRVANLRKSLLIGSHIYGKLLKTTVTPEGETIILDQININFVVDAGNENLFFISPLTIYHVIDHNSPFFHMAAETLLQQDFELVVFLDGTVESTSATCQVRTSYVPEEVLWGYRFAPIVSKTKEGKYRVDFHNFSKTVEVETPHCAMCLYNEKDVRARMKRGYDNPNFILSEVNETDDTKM
bCat nuc transl: modulators of beta-catenin nuclear translocation, primary screen, imaging, HeLa cells, immunofluorescence, high-content; nuclear translocation activity, % at 5 µM; 190,000 compounds, 0.3% hits;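 active means nuclear translocation activity above 50% at 5 µM, with a well cell count of 50 or more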;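 further: per-cell ratio of nuclear to cytoplasmic median beta-catenin stain intensity; plate controls were DMSO negative control for no effect and GSK-3 inhibitor IX positive control for full effect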
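Test system: human HeLa cell line; Doses: 5 µM primary, 0.02–20 µM confirmation; Incubation: 24 h compound exposure, 37°C; Detection: beta-catenin immunofluorescence imaging with DAPI; Read-out: beta-catenin nuclear/cytoplasmic ratio, % activation.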
MT stabilizer: microtubule stabilizers in HeLa cells, primary screen, imaging, high-content imaging; HeLa tubulin immunostaining HCS, 24 h; share of cells brighter than vehicle mean+2SD; % tubulin-high responders, % at 10 µM; 200,000 compounds, 0.83% hits; AID 2205, 2009;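 active means plate Z-score above 3 for both tubulin-high and condensed-nucleus cell shares, with cell loss under 80%, at 10 µM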;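 further: anti alpha tubulin signal scored within the nucleus-defined area of each cell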
The depositor's hits bear a star; x = no result given.

SMILES	ROMK primary	bCat nuc transl	MT stabilizer
C/C(=N\NC(=O)c1ccn(C)n1)c1cccc(NC(=O)c2ccncc2)c1	0.74	x	3
COc1cccc(N2CCN(C(=O)c3[nH]c(C)c(C(C)=O)c3C)CC2)c1	x	60*	29
Cc1cc2cc(CCNC(=O)C3c4ccccc4Oc4ccccc43)c(=O)[nH]c2cc1C	-0.03	0	5
CC1Cc2ccccc2N1C(=O)CSc1nnnn1C(C)C (centres undefined)	x	1	2
C=CCn1c(SCc2csc(C)n2)nc2sc3c(c2c1=O)CCCC3	0.6	x	2
O=C(Nc1ccc(N2CCCC2)cc1)c1cccc(F)c1	x	x	43*
COc1ccc(-c2c(-c3ccc(O)cc3O)n[nH]c2C)cc1OC	0.82	x	35*
COc1ccccc1/C=C/C1(C(=O)NC2CCCC2)CC(=O)N1c1ccc(F)cc1 (centres undefined)	-2.7	0	20*
COc1cc(C(=O)N/N=C/c2ccsc2C)cc(OC)c1OC	x	163*	11
COc1ccc(NS(=O)(=O)c2cc(OC)ccc2NC(=O)c2cc(C)oc2C)cc1	x	3	38*
O=S(=O)(c1ccccc1Cl)N1CCCC(c2nc(-c3cccnc3)no2)C1 (centres undefined)	-0.25	-4	3
Cc1nn(-c2ccccc2)c2sc(C(=O)N(CC(=O)NC3CCCC3)Cc3ccco3)cc12	x	-2	40*
O=c1cc(N2CCN(c3ccccc3Cl)CC2)[nH]c(=O)n1Cc1ccc(F)cc1	-0.059	1	x
COc1cc(C(=S)N2CCN(c3cccc(Cl)c3)CC2)ccc1O	0.88	50*	24*
CCC(c1nnnn1C(C)(C)CC)N(CCCO)Cc1cc2cc(C)cc(C)c2[nH]c1=O (centres undefined)	x	-2	2
Cc1ccc(-c2nn3cnnc3c3ccccc23)cc1	-0.39	-1	3
O=C(c1nn2c(C(F)(F)F)cc(-c3ccco3)nc2c1Br)N1CCCc2ccccc21	-0.56	-1	63*
C=C(C)COc1ccc(-c2n[nH]c(C)c2-c2ccc(Br)cc2)c(O)c1	x	x	26*
C(=C\c1ccccc1)/CSc1nnc(-c2ccncc2)n1Cc1ccco1	-0.52	-6	4
Cc1ccc(-n2[nH]c(C)c(/C=N/Nc3ccc([N+](=O)[O-])cc3[N+](=O)[O-])c2=O)cc1	x	1	5
COc1cc2c3nnc(-c4ccccc4)c-3cn(Cc3ccccc3F)c2cc1OC	-6.8*	0	5
NC(=S)N/N=C/c1c(O)c(Br)cc2oc3c(c12)CCCC3	x	1	x
O=C(O)CCc1ncc(C(F)(F)F)cc1Cl	x	-18	3
O=C(O)c1ccccc1NSc1ccccc1[N+](=O)[O-]	1.2	1	1
COc1ccc(/C=C/C(=O)O)cc1S(=O)(=O)N1CCC(C)CC1	x	0	x
SMILES	ROMK primary	bCat nuc transl	MT stabilizer
CC(C)c1nc2c(c(=O)n(C)c(=O)n2C)n1C	x	0	x
CC(=O)c1c(C)[nH]c(C(=O)N2CCN(c3cc(Cl)ccc3C)CC2)c1C	0.25	x	53*
Cc1[nH][nH]c(=O)c1N=Nc1ccccc1C#N	-0.94	x	6
C[C@H](NC(=O)OCc1ccccc1)C(=O)NNC(=O)[C@H](Cc1ccccc1)NC(=O)OC(C)(C)C	x	1	x
NC(=O)CC(NC(=O)Cc1cccc2ccccc12)c1ccc(NCCc2ccccc2F)c([N+](=O)[O-])c1 (centres undefined)	x	2	x
COc1cc(C2C(C#N)=C(N)N(Nc3ccccc3)C3=C2C(=O)CC(C)(C)C3)ccc1OCc1ccccc1 (centres undefined)	x	6	3
CCOC(=O)C1CCCN(C(=O)CNS(=O)(=O)c2ccc(Br)s2)C1 (centres undefined)	x	-1	2
CCn1ncc(/C=N\NC(=O)c2cc(-c3ccc(C)cc3C)nc3ccccc23)c1C	2.1	-3	44*
CCOC(=O)c1[nH]c(C)c(C(=O)Nc2cc(OC)ccc2OC)c1C	x	56*	27*
CCCCn1c(=N)n(CC(=O)c2ccco2)c2ccccc21	x	0	2
O=C(CN1CCOCC1)Nc1scc2c1c(=O)oc1ccccc12	-0.88	1	x
O=C(C1CCN(S(=O)(=O)c2cccs2)CC1)N(c1ccccn1)C1CCCCC1	0.25	-1	1
CNc1ccc(Br)cc(C(=O)/C=C/c2cccc(OC)c2)c1=O	-1.1	38	13*
CC1=CC(C)(C)N(C(=O)CCl)c2cc(C)ccc21	0.021	1	3
Cc1ccc(/C=N\NC(=O)C2CC(=O)N(c3ccccc3)C2)o1 (centres undefined)	x	-2	x
Cc1cc(/C=N/NC(=O)c2ccccc2F)c(C)n1-c1ccccc1	4.2*	1	4
CC(C)c1ccc(/C=C2\Oc3c(ccc(O)c3CN3CCN(C)CC3)C2=O)cc1	-6.6*	0	2
COc1ccc(N2CCN(Cc3nc4scc(-c5ccccc5)c4c(=O)[nH]3)CC2)cc1	-0.59	x	4
COc1ccccc1N(CC(=O)N(c1ccccc1)C(C)C)S(=O)(=O)c1cccs1	-2.3	-5	3
CC(=O)Nc1ccc(CN2CCN(CCc3ccccc3)C(CCO)C2)cc1 (centres undefined)	0.22	1	4
COCCN(C(=O)CN1CCN(S(=O)(=O)c2ccc(F)cc2)CC1)c1c(N)n(Cc2ccccc2)c(=O)[nH]c1=O	1.2	-1	4
Cc1ccc(-c2csc3nc4c5ccccc5c(NCCCN5CCOCC5)nn4c(=O)c23)cc1	0.3	8	4
COC(=O)N/N=C/c1cc(C)n(-c2cccc3ccccc23)c1C	2.4	-1	3
Cc1ccc(S(=O)(=O)n2nccc2-c2c(-c3ccc(Cl)cc3)noc2C)cc1	x	0	x
O=C(NC1CCN(C(=O)N2c3ccccc3Sc3ccccc32)CC1)c1ccco1	x	-5	13*
SMILES	ROMK primary	bCat nuc transl	MT stabilizer
CCn1c2ccccc2c2cc(Nc3cc(C)nc4ncnn34)ccc21	x	94*	10
O=C(Nc1ncccn1)c1cc([N+](=O)[O-])cc([N+](=O)[O-])c1	-0.64	-2	6
O=C(CSc1nnc(COc2ccccc2)o1)c1ccccc1	-1.1	x	1
CCN(CC)c1ccc(-c2nn3c(-c4cccnc4)nnc3s2)cc1	0.57	6	38*
COc1ccc(Oc2cccc(Cl)c2CNC(=O)CCC(=O)O)cc1	x	-3	x
CNc1cc(-n2nc(C)cc2-c2ccccc2)ncn1	x	0	1
CC(=O)Nc1ccc(NC(=O)CN(c2ccc([N+](=O)[O-])cc2)S(=O)(=O)c2ccccc2)cc1	0.23	-3	6
CSc1cccc(NC(=O)c2ccco2)c1	x	-7	2
NS(=O)(=O)c1ccc(CCNC(=O)/C=C/c2cccc([N+](=O)[O-])c2)cc1	-0.098	0	2
c1ccc(Cn2c(CNc3nc4ccccc4n3CCN3CCOCC3)nc3ccccc32)cc1	-1.6	-2	4
N#C/C(=N\Nc1ccc(Cl)cc1)C(=O)c1ccccc1	2.8*	10	2
CCN(CC)C(=O)NC1CCCCCCC1	-0.47	-3	4
CCn1c(SCC(=O)N/N=C/c2c[nH]c3ccccc23)nnc1-c1ccc(C)cc1	-0.62	-3	4
O=C(/C=C/c1cccs1)Nc1nncs1	x	1	x
COC(=O)C1=NN(C(=O)c2ccc(Br)cc2)C(O)(C(C)(C)C)C1 (centres undefined)	0.0026	0	4
